From ChEMBL document CHEMBL1128436, “Synthesis and biological evaluation of a new series of sterols as potential hypocholesterolemic agents” (1995)
Each block holds one compound with its values, some of them ahead of it. Activity calls are given as the source filed them. The rule behind the calls is not given here.

Legend:
[1] = biological target: Low-density lipoprotein receptor (Homo sapiens) (UniProt P01130); assay: Capability of derepressing the transcription of human Low density lipoprotein receptor promoter in the presence of 25-hydroxycholesterol in CHO cells by luciferase assay; NA= Not active within the test range 0-20 ug/mL; assay type: cell-based
Method in brief: (§1)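 Stably transfected CHO clone S27/B30 (LDL receptor promoter fused to firefly luciferase), grown to confluence (2-3 days, 37 °C, 5% CO2). Then 24 h in serum-free assay medium (DMEM/Ham's F-12 3:1, 0.5% bovine albumin) with 25-hydroxycholesterol 0.5 μg/mL plus compound at 0.30-20 μg/mL from ethanol stock, triplicate wells. Lysate luciferase peak light per μg protein (Coomassie). EC30 = concentration giving 30% rise over control. MA = % specific induction at 20 μg/mL.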

[2] = biological target: Low-density lipoprotein receptor (Homo sapiens) (UniProt P01130); assay: Capability of derepressing the transcription of Low density lipoprotein receptor promoter in the presence of 25-hydroxycholesterol in CHO cells measured as maximum activity at 20 ug/mL; assay type: cell-based; method in brief: as §1
[3] = biological target: Low-density lipoprotein receptor (Homo sapiens) (UniProt P01130); assay: Capability of derepressing the transcription of human Low density lipoprotein receptor promoter in the presence of 25-hydroxycholesterol in CHO cells by luciferase assay; assay type: cell-based; method in brief: as §1
CHO = assay: Capability of derepressing the transcription of SV40 promoter in CHO cells by luciferase assay; NA= Not active within the test range 0-20 ug/mL; assay type: functional, cell-based; conditions: Cricetulus griseus
Method in brief: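 Counter-screen in CHO clone SV40/LN9, with luciferase driven by the SV40 promoter. Confluent monolayers were given compound at 0.30-20 μg/mL for 24 h in serum-free albumin assay medium, triplicate wells. Lysates were read for luciferase peak luminescence, normalized to lysate protein.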

Cricetinae gen. sp. [4] = assay: Total serum cholesterol level with relative to the control value (333(23)) in hamsters at a dose of 0.2% of diet for 1 week; assay type: functional, Cricetulus griseus
Mesocricetus auratus [5] = organism: Mesocricetus auratus; assay: Serum cholesterol level change relative to the control value (333(23)) in hamsters at a dose of 0.2% of diet for 1 week
Cricetinae gen. sp. [6] = assay: Total serum cholesterol level with relative to the control value (366(24)) in hamsters at a dose of 0.2% of diet for 1 week; assay type: functional, Cricetulus griseus
Mesocricetus auratus [7] = organism: Mesocricetus auratus; assay: Serum cholesterol level change relative to the control value (366(24)) in hamsters at a dose of 0.2% of diet for 1 week

Chain of Low-density lipoprotein receptor (Homo sapiens) (P01130 whole entry, the tested form may be a part): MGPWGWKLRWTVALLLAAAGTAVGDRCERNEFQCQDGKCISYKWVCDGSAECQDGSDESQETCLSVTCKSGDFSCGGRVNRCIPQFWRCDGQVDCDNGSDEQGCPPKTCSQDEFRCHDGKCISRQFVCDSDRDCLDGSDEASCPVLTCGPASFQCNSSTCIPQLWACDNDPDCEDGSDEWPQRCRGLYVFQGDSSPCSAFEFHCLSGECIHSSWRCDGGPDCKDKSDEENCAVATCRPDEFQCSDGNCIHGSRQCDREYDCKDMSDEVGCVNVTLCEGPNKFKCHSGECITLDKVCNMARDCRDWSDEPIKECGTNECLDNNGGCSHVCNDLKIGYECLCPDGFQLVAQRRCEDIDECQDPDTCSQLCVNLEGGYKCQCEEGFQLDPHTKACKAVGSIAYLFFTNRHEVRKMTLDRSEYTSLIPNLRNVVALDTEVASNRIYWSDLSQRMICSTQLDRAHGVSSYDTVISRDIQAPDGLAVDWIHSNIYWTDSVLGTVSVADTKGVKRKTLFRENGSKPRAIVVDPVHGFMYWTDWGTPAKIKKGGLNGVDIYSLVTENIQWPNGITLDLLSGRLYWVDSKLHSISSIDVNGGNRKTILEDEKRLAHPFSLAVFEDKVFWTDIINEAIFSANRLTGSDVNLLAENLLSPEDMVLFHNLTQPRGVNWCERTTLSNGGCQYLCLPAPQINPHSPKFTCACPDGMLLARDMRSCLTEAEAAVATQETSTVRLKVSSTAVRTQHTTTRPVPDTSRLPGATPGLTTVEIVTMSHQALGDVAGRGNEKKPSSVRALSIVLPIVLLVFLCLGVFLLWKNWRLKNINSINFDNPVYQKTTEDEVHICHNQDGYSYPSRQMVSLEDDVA

- EC30 [1]: inactive
Structure (SMILES): CC(C)CCC[C@@H](C)[C@H]1CC[C@H]2[C@@H]3CCC4[C@H](Cc5ccc(Cl)c(Cl)c5)[C@H](O)CC[C@]4(C)[C@H]3CC[C@]12C (stereo not given in full)

- EC30 [1]: inactive
Structure (SMILES): C=CC[C@@H]1C[C@H]2[C@@H]3CC[C@H]([C@H](C)CCCC(C)C)[C@@]3(C)CC[C@@H]2[C@@]2(C)CC[C@@H](O)CC12 (stereo not given in full)

- MA [2]: 111%
- EC30 [3]: 9.4 µM
Structure (SMILES): C=CC[C@H]1C2CC[C@H]3[C@@H]4CC[C@H]([C@H](C)CCCC(C)(C)O)[C@@]4(C)CC[C@@H]3[C@@]2(C)CC[C@H]1O (stereo not given in full)

Structure (SMILES): C=C(C)C[C@H]1C2CC[C@H]3[C@@H]4CC[C@H]([C@H](C)CC[C@@H](CC)C(C)C)[C@@]4(C)CC[C@@H]3[C@@]2(C)CC[C@H]1O (stereo not given in full)
- Activity (CHO): inactive
- Total cholesterol (Cricetinae gen. sp. [4]): 196 mg/dL
- MA [2]: 165%
- EC30 [3]: 3.1 µM
- Relative change (Mesocricetus auratus [5]): -41%

- EC30 [1]: inactive
Structure (SMILES): CC/C=C/C[C@H]1C2CC[C@H]3[C@@H]4CC[C@H]([C@H](C)CCCC(C)C)[C@@]4(C)CC[C@@H]3[C@@]2(C)CC[C@H]1O (stereo not given in full)

- EC30 [1]: inactive
Structure (SMILES): CC(C)CCC[C@@H](C)[C@H]1CC[C@H]2[C@@H]3CCC4[C@H](C/C=C/CO)[C@H](O)CC[C@]4(C)[C@H]3CC[C@]12C (stereo not given in full)

- EC30 [1]: inactive
Structure (SMILES): C=CC[C@@H]1C[C@@]2(C)C(CC[C@H]3[C@@H]4CC[C@H]([C@H](C)CCCC(C)C)[C@@]4(C)CC[C@@H]32)C[C@H]1O (stereo not given in full)

- EC30 [1]: inactive
Structure (SMILES): C=CC[C@@H]1[C@H]2CC[C@@H]3[C@H](CC[C@]4(C)[C@@H]([C@H](C)CCCC(C)C)CC[C@@H]34)[C@@]2(C)CC[C@@H]1O

- EC30 [1]: inactive
Structure (SMILES): COc1ccc(C[C@H]2C3CC[C@H]4[C@@H]5CC[C@H]([C@H](C)CCCC(C)C)[C@@]5(C)CC[C@@H]4[C@@]3(C)CC[C@H]2O)cc1 (stereo not given in full)

- MA [2]: 72%
- EC30 [3]: 18 µM
Structure (SMILES): C/C=C(\C)C[C@H]1C2CC[C@H]3[C@@H]4CC[C@H]([C@H](C)CCCC(C)C)[C@@]4(C)CC[C@@H]3[C@@]2(C)CC[C@H]1O (stereo not given in full)
- Activity (CHO): inactive

Structure (SMILES): C=CC[C@H]1C2CC[C@H]3[C@@H]4CC[C@H]([C@H](C)CC[C@@H](CC)C(C)C)[C@@]4(C)CC[C@@H]3[C@@]2(C)CC[C@H]1O (stereo not given in full)
- Activity (CHO): inactive
- Total cholesterol (Cricetinae gen. sp. [4]): 217 mg/dL
- MA [2]: 95%
- EC30 [3]: 8.2 µM
- Relative change (Mesocricetus auratus [5]): -35%

Structure (SMILES): C=CC[C@@H]1C(=O)CC[C@]2(C)[C@H]3CC[C@]4(C)[C@@H]([C@H](C)CCCC(C)C)CC[C@H]4[C@@H]3CC[C@@H]12
- Total cholesterol (Cricetinae gen. sp. [6]): 267 mg/dL
- EC30 [1]: inactive
- Relative change (Mesocricetus auratus [7]): -27%

- EC30 [1]: inactive
Structure (SMILES): CC(C)CCC[C@@H](C)[C@H]1CC[C@H]2[C@@H]3CCC4[C@H](Cc5ccccc5F)[C@H](O)CC[C@]4(C)[C@H]3CC[C@]12C (stereo not given in full)

- EC30 [1]: inactive
Structure (SMILES): C=C[C@H]1C2CC[C@H]3[C@@H]4CC[C@H]([C@H](C)CCCC(C)C)[C@@]4(C)CC[C@@H]3[C@@]2(C)CC[C@H]1O (stereo not given in full)

- EC30 [1]: inactive
Structure (SMILES): Cc1cccc(C[C@H]2C3CC[C@H]4[C@@H]5CC[C@H]([C@H](C)CCCC(C)C)[C@@]5(C)CC[C@@H]4[C@@]3(C)CC[C@H]2O)c1 (stereo not given in full)

- EC30 [1]: inactive
Structure (SMILES): C=CC[C@H]1[C@H](O)CC[C@@]2(C)[C@@H]1CC[C@@H]1[C@@H]2CC[C@]2(C)[C@@H]([C@H](C)CCCC(C)C)CC[C@@H]12

- EC30 [1]: inactive
Structure (SMILES): CC(C)CCC[C@@H](C)[C@H]1CC[C@H]2[C@@H]3CCC4[C@H](C/C=C/c5ccccc5)[C@H](O)CC[C@]4(C)[C@H]3CC[C@]12C (stereo not given in full)

- MA [2]: 131%
- EC30 [3]: 3.2 µM
Structure (SMILES): C=C(Br)C[C@H]1C2CC[C@H]3[C@@H]4CC[C@H]([C@H](C)CCCC(C)C)[C@@]4(C)CC[C@@H]3[C@@]2(C)CC[C@H]1O (stereo not given in full)
- Activity (CHO): inactive

Structure (SMILES): CC(C)CCC[C@@H](C)[C@H]1CC[C@H]2[C@@H]3CCC4[C@H](Cc5ccc(F)cc5)[C@H](O)CC[C@]4(C)[C@H]3CC[C@]12C (stereo not given in full)
- Activity (CHO): inactive
- Total cholesterol (Cricetinae gen. sp. [6]): 181 mg/dL
- MA [2]: 80%
- EC30 [3]: 17 µM
- Relative change (Mesocricetus auratus [7]): -50%

- EC30 [1]: inactive
Structure (SMILES): CC(C)CCC[C@@H](C)[C@H]1CC[C@H]2[C@@H]3CCC4[C@H](Cc5ccc(CO)cc5)[C@H](O)CC[C@]4(C)[C@H]3CC[C@]12C (stereo not given in full)

- EC30 [1]: inactive
Structure (SMILES): CC(C)CCC[C@@H](C)[C@H]1CC[C@H]2[C@@H]3CC[C@H]4CC(=O)CC[C@]4(C)[C@H]3CC[C@]12C
